Tests used:
[1] = system: Chorioallantoic membrane; assay: Antiangiogenic activity in chicken chorioallantoic membrane assessed as inhibition of VEGF-induced blood vessel formation at 0.01 nmol […] measured after 3 days; format: functional, cell membranes; details: Gallus gallus
[2] = system: A549; assay: Cytotoxicity against human A549 cells inoculated with chicken chorioallantoic membrane assessed as tumor inhibition after 3 days; format: functional, cell-based
In short: (§1)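 A549 cells (2 × 10⁶ cells/CAM) in Matrigel implanted on CAM, then compound at different concentrations; incubated three days at 37 °C, 55% humidity. Tumor mass grown on CAM isolated and weighed; mean ± S.E.M.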

[3] = system: Chorioallantoic membrane; assay: Antiangiogenic activity in human A549 cells inoculated chicken chorioallantoic membrane assessed as inhibition of blood vessel formation at 1 pmol after 3 days; format: functional, Gallus gallus
In short: (§2)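 A549 lung cancer cells (2 × 10⁶ cells/CAM) in Matrigel inoculated onto CAM instead of VEGF, then compound at varied doses; three days at 37 °C, 55% humidity. Vessel branch points within tumor region counted double-blind by two observers; mean ± S.E.M.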

[4] = system: A549; assay: Cytotoxicity against human A549 cells inoculated with chicken chorioallantoic membrane assessed as tumor inhibition at 0.01 pmol after 3 days; format: functional; in short: as §1
[5] = system: Chorioallantoic membrane; assay: Antiangiogenic activity in chicken chorioallantoic membrane assessed as inhibition of VEGF-induced blood vessel formation treated 30 mins before VEGF addition measured after 3 days; format: functional; details: Gallus gallus
[6] = system: Chorioallantoic membrane; assay: Antiangiogenic activity in human A549 cells inoculated chicken chorioallantoic membrane assessed as inhibition of blood vessel formation at 0.01 pmol after 3 days; format: functional, Gallus gallus; in short: as §2
[7] = system: Chorioallantoic membrane; assay: Antiangiogenic activity in human A549 cells inoculated chicken chorioallantoic membrane assessed as inhibition of blood vessel formation at 0.1 pmol after 3 days; format: functional, Gallus gallus; in short: as §2
[8] = system: A549; assay: Cytotoxicity against human A549 cells inoculated with chicken chorioallantoic membrane assessed as tumor inhibition at 1 pmol after 3 days; format: functional; in short: as §1
[9] = system: Chorioallantoic membrane; assay: Antiangiogenic activity in human A549 cells inoculated chicken chorioallantoic membrane assessed as inhibition of blood vessel formation after 3 days; format: functional, cell-based; details: Gallus gallus; in short: as §2
[10] = system: A549; assay: Cytotoxicity against human A549 cells inoculated with chicken chorioallantoic membrane assessed as tumor inhibition at 0.1 pmol after 3 days; format: functional; in short: as §1

Structure (SMILES): Cc1nc(NC2CCCCC2)c(C)c(C)c1O
- inhibition [1]: 36.8%

Structure (SMILES): CCCCCCNc1nc(C)c(O)c(C)c1C
- inhibition [1]: 53.7%

Structure (SMILES): Cc1nc(-n2cccc2)c(C)c(C)c1O
- inhibition [1]: 44%

Structure (SMILES): Cc1nc(N(C)c2ccccn2)c(C)c(C)c1O
- inhibition [1]: 42.2%

Structure (SMILES): Cc1nc(N2CCN(C)CC2)c(C)c(C)c1O
- inhibition [1]: 24.7%

Structure (SMILES): Cc1nc(Nc2ccc([N+](=O)[O-])cc2)c(C)c(C)c1O
- inhibition [2]: Dose-dependent effect
- inhibition [1]: 75%
- inhibition (INH) [3]: 34.5%
- inhibition (INH) [4]: 25.3%
- ID50 [5]: 4.4 pg
- inhibition [5]: Dose-dependent effect
- inhibition (INH) [6]: 19.9%
- inhibition (INH) [7]: 25.6%
- inhibition (INH) [8]: 50.1%
- inhibition [9]: Dose-dependent effect
- inhibition (INH) [10]: 44.4%

Structure (SMILES): CN(C)c1ccc(/C=C2\C(=O)Nc3ccccc32)cc1
- inhibition [2]: Dose-dependent effect
- inhibition [1]: 70.5%
- inhibition (INH) [3]: 36.2%
- inhibition (INH) [4]: 16.2%
- ID50 [5]: 10.5 pg
- inhibition [5]: Dose-dependent effect
- inhibition (INH) [6]: 20.8%
- inhibition (INH) [7]: 25.1%
- inhibition (INH) [8]: 26.8%
- inhibition [9]: Dose-dependent effect
- inhibition (INH) [10]: 23.4%

Structure (SMILES): CCCCCCCCCCCCCCCCNc1nc(C)c(O)c(C)c1C
- inhibition [1]: 30.1%

Structure (SMILES): Cc1nc(Nc2ccc3c(c2)OCO3)c(C)c(C)c1O
- inhibition [1]: 62.4%

Structure (SMILES): Cc1nc(NCCCOc2nc(C)c(O)c(C)c2C)c(C)c(C)c1O
- inhibition [1]: 67.3%

Structure (SMILES): Cc1nc(N2CCCC2)c(C)c(C)c1O
- inhibition [1]: 69.5%

Structure (SMILES): Cc1nc(N2CCOCC2)c(C)c(C)c1O
- inhibition [1]: 59%

Structure (SMILES): Cc1nc(Nc2ccccc2C(C)C)c(C)c(C)c1O
- inhibition [1]: 55.3%

Structure (SMILES): Cc1nc(Nc2ccccc2)c(C)c(C)c1O
- inhibition [1]: 69.4%

Structure (SMILES): Cc1nc(N(c2ccccc2)c2ccccc2)c(C)c(C)c1O
- inhibition [1]: 65.4%

Structure (SMILES): Cc1nc(Nc2ccc(Br)cc2)c(C)c(C)c1O
- inhibition [1]: 61.7%

Structure (SMILES): Cc1nc(NCc2ccccc2)c(C)c(C)c1O
- inhibition [1]: 56.7%

Structure (SMILES): Cc1nc(NCCCO)c(C)c(C)c1O
- inhibition [1]: 46.3%

Structure (SMILES): Cc1nc(N)c(C)c(C)c1O
- inhibition [2]: Dose-dependent effect
- inhibition [1]: 80.9%
- inhibition (INH) [3]: 20.7%
- inhibition (INH) [4]: 20.5%
- ID50 [5]: 3.2 pg
- inhibition [5]: Dose-dependent effect
- inhibition (INH) [6]: 16.6%
- inhibition (INH) [7]: 18%
- inhibition (INH) [8]: 27.4%
- inhibition [9]: Dose-dependent effect
- inhibition (INH) [10]: 25.2%
